TLR9-MyD88 block = inhibitors of TLR9-MyD88 association in cells, primary screen, cell-based, CHO, BLA complementation, fluorescence; CCF4 FRET ratio; inhibition, % at 4.98 µM; hit rate 0.21% among 340,000; AID 504734, 2011;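 active means inhibition above the mean over all tested compounds plus 3 SD, cut at about 21% in these data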
NOD2 RIPK2 PPI = NOD2-RIPK2 binding disruptors in cells, primary screen, fluorescence, CHO cells, BLA complementation | inhibition, % at 4.98 µM | CCF4 ratio | hit rate 0.38% among 360,000; in the data active means inhibition above about 21%
Hep lipid drop = inhibitors of hepatocyte lipid droplet formation, primary screen, imaging, high-throughput imaging, BODIPY stain; AML12 mouse hepatocytes, oleate lipid droplets; inhibition, % at 6.5 µM; hit rate 0.4% among 240,000;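 active means lipid droplet intensity inhibited by at least 50%, with more than 500 cells counted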
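Test system: AML12 hepatocytes (mouse); reagent: oleate loading, 100 µM; dosing: one dose, 6.5 µM compound; incubation: overnight exposure; signal: fluorescence imaging, 20x objective, two fields per well; read-out basis: % inhibition of corrected integrated BODIPY droplet signal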
TLR4-MyD88 BLA = inhibitors of TLR4-MyD88 association in cells, primary screen, cell-based, HeLa CL3-4, BLA complementation, FRET ratio. Toll-like receptor 4 (Homo sapiens) + Myeloid differentiation primary response protein …. HeLa CL3-4 TLR4/MyD88 BLA complementation. inhibition, % at 8.4 µM. hit rate 0.18% among 200,000; in the data active means inhibition above about 25%
SR-BI DiI inh = inhibitors of SR-BI mediated HDL lipid uptake, primary screen, ldlA[mSR-BI] cells, fluorescence, single point. ldlA[mSR-BI] CHO cells, DiI-HDL uptake fluorescence, 3 h. inhibition, % at 12.5 µM. hit rate 0.96% among 320,000. AID 488896, 2010;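 active means mean replicate inhibition of at least 70% and a set share of replicates each scoring 70 or more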
Target sequence (Q61009 whole entry, looked up): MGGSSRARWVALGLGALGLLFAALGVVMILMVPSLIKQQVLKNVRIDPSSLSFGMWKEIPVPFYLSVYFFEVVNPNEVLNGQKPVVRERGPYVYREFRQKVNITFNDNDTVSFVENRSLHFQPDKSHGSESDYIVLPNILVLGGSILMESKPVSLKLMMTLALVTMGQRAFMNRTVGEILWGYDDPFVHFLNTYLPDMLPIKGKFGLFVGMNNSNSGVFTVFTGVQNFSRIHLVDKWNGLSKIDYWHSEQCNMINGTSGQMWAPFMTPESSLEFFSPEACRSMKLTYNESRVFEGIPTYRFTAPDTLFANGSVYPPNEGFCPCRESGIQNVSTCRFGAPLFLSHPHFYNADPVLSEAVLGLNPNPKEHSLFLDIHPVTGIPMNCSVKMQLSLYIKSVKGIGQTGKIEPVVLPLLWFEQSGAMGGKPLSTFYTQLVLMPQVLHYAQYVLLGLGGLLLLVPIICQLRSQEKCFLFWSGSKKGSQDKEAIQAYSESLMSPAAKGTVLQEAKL
SR-BI DiI-HDL act = activators of SR-BI mediated DiI-HDL uptake, primary screen, ldlA[mSR-BI] CHO cells, DiI fluorescence | activation, % at 12.5 µM | hit rate 0.096% among 320,000 | 3 h; 100 = double the neutral-control signal | AID 504775, 2011;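 active means mean replicate activation of at least 60% and every replicate at or above 60%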
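material = CHO ldlA[mSR-BI] cells | medium = Ham's F12 with 0.5% BSA, HEPES 25 mM, pH 7.4 | reagent = fluorescent DiI-HDL, 10 µg/mL final | compound dosing = single-point compound dose | incubation = 3 h, 37 °C | measured by = bottom-read fluorescence, 550/595 nm | measure = HDL uptake via cellular fluorescence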
Large screens that a line does not name were inactive. Most compounds without a hit are left out; they make up all but 1.6% or so of the library.

O=C(N/C(=C\c1ccc(Br)cc1)C(=O)N1CCOCC1)c1ccco1	none (no result: Hep lipid drop, TLR4-MyD88 BLA)
COc1ccccc1NC(=O)/C=C/c1cc([N+](=O)[O-])ccc1OC(F)F	none (no result: TLR4-MyD88 BLA, SR-BI DiI inh, SR-BI DiI-HDL act)
CC(=O)N1CCc2ccc(NC(=O)c3c(-c4c(Cl)cccc4Cl)noc3C)cc21	none (no result: TLR4-MyD88 BLA)
Cc1ccc(C)c(OC(=O)c2cccnc2Cl)c1C	SR-BI DiI-HDL act 317.0 (no result: TLR4-MyD88 BLA)
COc1ccc(OCC(=O)Nc2c(C)ccc3nsnc23)cc1	none (no result: TLR4-MyD88 BLA)
CC1(C)OC(c2ccccc2)=C/C(=C/C=N/NC(=O)c2ccncc2)O1	SR-BI DiI inh 90
O=C(CCC(=O)c1ccc(F)cc1)Nc1cccc(C(F)(F)F)c1	none
Cc1nnc(-c2ccccc2)c(=O)n1/N=C/c1c(O)ccc2ccccc12	SR-BI DiI inh 120 (no result: Hep lipid drop)
S=c1[nH]nc(COc2ccccc2)n1/N=C/c1ccc(Cl)cc1	none (no result: TLR4-MyD88 BLA)
Cn1nnnc1SCCNC(=O)C1CCC(=O)N(Cc2ccc(Cl)cc2)C1 (stereo unspecified)	none (no result: TLR4-MyD88 BLA)
O=C(Nc1ccc(N2CCCC2)cc1)c1ccc2ccccc2c1	SR-BI DiI inh 88.5
Cc1nc2ccccc2c(=O)n1/N=C/c1ccc(O)c(O)c1O	none (no result: TLR4-MyD88 BLA)
O=C(CNC(=O)c1ccc(S(=O)(=O)N2CCCC2)cc1)N/N=C/c1ccc(Cl)cc1	SR-BI DiI inh 72
O=C(CCCc1c[nH]c2ccccc12)NCc1ccccc1F	none (no result: TLR4-MyD88 BLA, SR-BI DiI inh, SR-BI DiI-HDL act)
Cn1nc(C(=O)Nc2cc(Cl)ccc2N2CCCC2)c2ccccc2c1=O	SR-BI DiI inh 92.7 (no result: Hep lipid drop, TLR4-MyD88 BLA)
N#Cc1c(F)cccc1NCCCn1ccnc1	none (no result: Hep lipid drop, TLR4-MyD88 BLA)
O=C(N/N=C/c1ccc(O)c2ncccc12)c1cccc(Br)c1	SR-BI DiI inh 72
CC(C(=O)Nc1ccccc1)N(C)Cc1cccs1 (stereo unspecified)	none (no result: TLR4-MyD88 BLA, SR-BI DiI inh, SR-BI DiI-HDL act)
O=C(Nc1ccc(-c2csc(Nc3ccc(Cl)cc3)n2)cc1)c1cc([N+](=O)[O-])cc(C(F)(F)F)c1	SR-BI DiI inh 106 (no result: TLR4-MyD88 BLA)
Cc1cc(=O)oc2c3c(cc(OCC(=O)NCc4ccccc4)c12)OC(C)(C)CC3	SR-BI DiI inh 80 (no result: TLR4-MyD88 BLA)
CCOc1cc(-c2nc(-c3ccc(OC)cc3)no2)cc(OCC)c1OCC	SR-BI DiI inh 75.1 (no result: Hep lipid drop)
O=C(C[C@H]1CC[C@@H]2[C@H](COC[C@@H](O)CN2Cc2cccc(F)c2)O1)NCC1CCCCC1	none (no result: TLR9-MyD88 block, Hep lipid drop, TLR4-MyD88 BLA, SR-BI DiI inh, SR-BI DiI-HDL act)
CCOC(=O)/C(=C/C=C1\Sc2cc(OCC)c(OCC)cc2N1CC)C(C)=O	SR-BI DiI inh 77.5
Cc1ccccc1Nc1c([N+](=O)[O-])ccc2c1=NC1(CCCCC1)N=2	SR-BI DiI inh 82.6 (no result: Hep lipid drop)
O=S(=O)(Cc1ccc(Cl)cc1)CC(O)COCc1ccccc1 (stereo unspecified)	none
CCC(CO)Oc1cc(NC(=O)c2cccc([N+](=O)[O-])c2)c2ncn(C(C)C)c2c1 (stereo unspecified)	SR-BI DiI inh 75.5 (no result: Hep lipid drop, TLR4-MyD88 BLA)
COc1ccc(-c2cc(C(=O)N/N=C/c3ccc(OC)c(COCC(F)(F)C(F)F)c3)c3ccccc3n2)c(OC)c1	SR-BI DiI inh 80
O=C(Nc1ccc(-c2ccccc2)cc1)c1ccc2c(c1)S(=O)(=O)c1ccccc1C2=O	SR-BI DiI inh 84.3 (no result: Hep lipid drop, TLR4-MyD88 BLA)
COCCNC(=O)CSc1nc(-c2ccccc2)cs1	none (no result: Hep lipid drop)
COc1ccc(C(=O)NCCC2=CCCCC2)cc1OC	none
N#CC(c1cccc(Cl)c1)c1ccc2c(C(F)(F)F)cc(C(F)(F)F)nc2n1 (stereo unspecified)	SR-BI DiI inh 117.3
Cc1ccccc1NC(=S)N(C)Cc1cn(C)c2ccccc12	none
COc1ccc(Nc2cc(C(=O)N3CCc4ccccc4C3)c3ccccc3n2)c(OC)c1	SR-BI DiI inh 78
S=C(NNc1ccnc2cc(Cl)ccc12)Nc1ccccc1Cl	SR-BI DiI inh 89

Assay outcomes (PubChem)
